Measured values from paper PMC3177973 (Biochemistry, 2011).

What was measured:
α-synuclein [1] = molecular target: T1, α-synuclein (Homo sapiens, UniProt P37840); conditions: similar effect as WW2; cited from earlier work
α-synuclein [2] = molecular target: T1, α-synuclein; assay: TEM imaging of α-syn aggregation assays; format: biochemical; conditions: 2 molar equivalents; images after 16–24 hrs; AA = amorphous aggregates
In short: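 Full-length 140-residue α-syn was expressed in E. coli BL21(DE3) and purified by anion exchange. It was used at 100 μM in 20 mM Tris-HCl pH 7.5, at 37 °C with vigorous stirring, with or without peptide. HFIP was added to 1.5 vol-% to start aggregation. After 16–24 h, a freshly agitated 5 μL aliquot was adsorbed on formvar/carbon-coated copper grids, negatively stained with 2% uranyl acetate and imaged by TEM.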

α-synuclein [3] = molecular target: T1, α-synuclein; assay: α-syn aggregation assay, CD spectroscopy; format: biochemical; conditions: 2 molar equivalents; for β CD signal, % β, α-syn assay: at 16 h (no time printed for MrH3b); for Effect on course, onset or lag time of α-syn aggregation (in words): monitored by CD and ThT
In short: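 Recombinant full-length α-syn was expressed in E. coli BL21(DE3) and used at 100 μM in 20 mM Tris-HCl pH 7.5. Aggregation was started by HFIP addition (1.5 vol-% final) under continuous stirring at 37 °C, with or without inhibitor peptide and without ThT. Every 2–4 h, a 5 μL aliquot was diluted into 195 μL of 1.5% HFIP buffer (2.5 μM α-syn). Spectra were recorded in 0.1 cm cells to follow the random coil-to-β transition, corrected for inhibitor contribution.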

Row | Compound | Excess of inhibitor required for non-amyloid α-syn aggregates (α-synuclein [1]) [fold excess] | Fibril Morphology (TEM), α-syn (α-synuclein [2]) | Time by which β CD signal appears, α-syn assay (α-synuclein [3]) | β CD signal, % β, α-syn assay (α-synuclein [3]) [%] | Effect on course, onset or lag time of α-syn aggregation (in words) (α-synuclein [3]) | β CD signal, α-syn assay (in words) (α-synuclein [3]; 100 μM α-syn, 1.5 vol-% HFIP)
1 | O=C(O[C@@H]1Cc2c(O)cc(O)cc2O[C@@H]1c1cc(O)c(O)c(O)c1)c1cc(O)c(O)c(O)c1 [EGCG, (−)-epigallocatechin-3-gallate] | 5 |  |  |  |  | 
2 | Ac-KIVTSAK [ssMrH] |  | Normal | β signal within 6 h, 100% 16 h hours | 100 | no effects on the course of α-syn aggregation | 
3 | KKLTVWI [ssW] |  | Normal + AA |  | 80 | delays aggregation (as monitored by CD) | Helical at 4–6 hours 80 % β at 16 h
